In one data set the test system is hsp90 and immunophilins. As to conditions: millimolar concentration; ref [28]; cited from earlier work.
In another data set the test system is hsp90 and CHIP. Nature of the data set: TPR co-chaperone and hsp90 binding assay, CHIP. To be noted: CA1 at 10 μM. In outline:
(§1)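 Binding of each TPR co-chaperone (Unc45, CHIP, TOM70, HOP, Cyp40, FKBP52, FKBP51) to hsp90 measured with increasing test compound, 0–5μM or 0–10μM depending on compound.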

The next data set concerns FKBP52. Nature of the data set: FKBP52 protein level in HeLa cell lysate, western blot. It counts as cell-based. To be noted: n≥3. An outline of the steps: (§2)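 HeLa cells treated with test compounds at two concentrations each (100nM and 1μM, or 5μM and 50μM). Cell lysates analysed by western blot. Bands quantitated by densitometry, normalized to GAPDH and to DMSO control. n≥3, mean±SEM.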
(In general: A western blot detects proteins with antibodies after separation by electrophoresis.)

A further data set relates to hsp90 and Unc45. Put plainly: TPR co-chaperone and hsp90 binding assay, Unc45. As to conditions: CA1 0–10 μM. In outline:
as §1

For a further data set, the system named is FKBP51. Put plainly: FKBP51 protein level in HeLa cell lysate, western blot. It is filed as cell-based. To be noted: n≥3. In outline: as §2
The subject of the next data set is hsp90 and FKBP51. Nature of the data set: TPR co-chaperone and hsp90 binding assay, FKBP51. In outline: as §1
The test system of another data set is hsp90 and TOM70. Put plainly: TPR co-chaperone and hsp90 binding assay, TOM70. An outline of the steps:
as §1

A further data set relates to hsp90 and FKBP52. Put plainly: TPR co-chaperone and hsp90 binding assay, FKBP52. To be noted: CA1 0–10 μM; some Figure 5 data marked * previously published, ref [31].
For a further data set, the system named is hsp90 and HOP. Put plainly: TPR co-chaperone and hsp90 binding assay, HOP. As to conditions: CA1 0–10 μM; some Figure 5 data marked * previously published, ref [31].
The subject of another data set is hsp90 and Cyp40. Put plainly: TPR co-chaperone and hsp90 binding assay, Cyp40. As to conditions: CA1 at 10 μM. In outline:
as §1

The subject of a further data set is hsp70. Nature of the data set: hsp70 protein level in HeLa cell lysate, western blot. It counts as cell-based. As to conditions: normalized to GAPDH and DMSO control, n≥3. An outline of the steps:
as §2

The test system of data set [1] is hsp90. Nature of the data set: Luciferase refolding assays. It is filed as biochemical. As to conditions: 17-AAG 1 μM, SM145 50 μM (Figure 3); CA1 in Supplemental Figure S3. An outline of the steps: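 Refolding of heat-denatured firefly luciferase, read as luciferase activity over time up to 2 h, in two systems: rabbit reticulocyte lysate, and a pure protein system with 1μM hsp70, 0.2μM hsp40, 0.1μM HOP and 0.5μM hsp90. Test compounds at 1μM or 50μM. n=3, mean±SEM.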

Another data set deals with heat shock response. Put plainly: Heat shock response. It counts as cell-based. To be noted: HeLa; 17-AAG 100 nM and 1 μM, CA1 and SM145 5 μM and 50 μM; hsp70, hsp90, HSF1 levels.
In data set [2] the test system is hsp90. Put plainly: hsp90 protein level in HeLa cell lysate, western blot. It counts as cell-based. To be noted: 17-AAG 100 nM and 1 μM, normalized to GAPDH and DMSO control, n≥3. An outline of the steps: as §2
The test system of another data set is HeLa cells. As to conditions: assay not described; HeLa treated at IC50 and ten-fold over IC50; ref [36]; cited from earlier work.
Data set [3] has as its system glucocorticoid receptor (GR). Nature of the data set: Glucocorticoid receptor. As to conditions: HeLa; 17-AAG 100 nM and 1 μM; n≥3. It is filed as cell-based. In outline: as §2
Another data set relates to HSF1. Put plainly: HSF1 protein level in HeLa cell lysate, western blot. It counts as cell-based. To be noted: 17-AAG 100 nM and 1 μM, normalized to GAPDH and DMSO control, n≥3. An outline of the steps: as §2
The mark [4] stands for this setting: 17-AAG 100 nM and 1 μM, normalized to GAPDH, compared to DMSO.

A word on the IC50: it is the concentration at which inhibition is half-maximal.

Structures are written as SMILES.

Take `CO[C@@H]1[C@@H](OC(N)=O)[C@@H](O)[C@H](Oc2ccc3c(O)c(NC(=O)c4ccc(O)c(CC=C(C)C)c4)c(=O)oc3c2C)OC1(C)C` [novabiocin]: in the data set with hsp90 and immunophilins, the “disruption of immunophilins from binding to hsp90” value is “disrupts immunophilins from binding to hsp90”.
Take `CO[C@H]1[C@H](OC(=O)c2ccc(C)[nH]2)[C@H](O)[C@@H](Oc2ccc3c(O)c(NC(=O)c4c[nH]c(C(=O)Nc5c(O)c6ccc(O[C@H]7OC(C)(C)[C@@H](OC)[C@H](OC(=O)c8ccc(C)[nH]8)[C@@H]7O)c(C)c6oc5=O)c4C)c(=O)oc3c2C)OC1(C)C` [CA1, coumermycin A1]: the “inhibition of CHIP binding to hsp90” value with hsp90 and CHIP was “inhibiting”. The “FKBP52 protein level” value with FKBP52 (CA1 at high concentrations, relative to control) is given as “slightly decreases”. For the same compound, in the data set on hsp90 and Unc45, the “effect on binding between hsp90 and Unc45” value was “no impact”. In the data set on FKBP51 (CA1 5 μM and 50 μM), the “FKBP51 protein level” value is given as “little change”. Further, in the data set with hsp90 and FKBP51 (CA1 0–10 μM), the “effect on binding between hsp90 and FKBP51” value is given as “no impact”. Further, the “inhibition of TOM70 binding to hsp90” value in the data set with hsp90 and TOM70 (CA1 at 10 μM) is recorded as “inhibiting”. Moreover, the “effect on binding between hsp90 and FKBP52” value with hsp90 and FKBP52 is “no impact”. In addition, the “effect on binding between hsp90 and HOP” value in the data set on hsp90 and HOP is on record as “no impact”. Further, the “inhibition of Cyp40 binding to hsp90” value in the data set on hsp90 and Cyp40 is recorded as “inhibiting”. Besides, the “hsp70 protein level” value in the data set with hsp70 (5 μM and 50 μM) is “maintenance of hsp70 protein levels”. In addition, the “luciferase activity over time” value in the data set with hsp90 [1] is listed as “reduce the luciferase activity over time”. Besides, in the data set with heat shock response, the “heat shock response triggered” value was “the HSR was not triggered”.
As for `C=CCNC1=C2C[C@@H](C)C[C@H](OC)[C@H](O)[C@@H](C)/C=C(\C)[C@H](OC(N)=O)[C@@H](OC)/C=C\C=C(/C)C(=O)NC(=CC1=O)C2=O` [17-AAG], in the data set on FKBP52 (setting [4]), the “FKBP52 protein level, fold increase” value is on record as ~ 4 fold. The “hsp90 protein level, fold increase” value with hsp90 [2] is reported as roughly 3 fold. For the same compound, the “FKBP51 protein level, fold increase” value with FKBP51 (setting [4]) was ~ 2 fold. For the same compound, the “inhibition of FKBP51 binding to hsp90” value in the data set with hsp90 and FKBP51 (17-AAG at 5 μM) was “only partially inhibits”. Also, the “inhibition of TOM70 binding to hsp90” value with hsp90 and TOM70 (17-AAG at 5 μM) is “only partially inhibits”. The IC50 with HeLa cells is roughly 100 nM. Besides, in the data set on hsp70 (17-AAG 100 nM and 1 μM), the “hsp70 protein level, fold increase” value is on record as ~ 2.5 fold. In addition, the “luciferase activity over time” value in the data set on hsp90 [1] is on record as “reduce the luciferase activity over time”. Besides, the “GR protein level” value in data set [3] was “no change”. Also, in the data set with HSF1, the “HSF1 protein level, fold increase” value is recorded as roughly 4 fold. Moreover, in the data set with heat shock response, the “heat shock response triggered” value was “triggering the heat shock response”.

The values above are taken from PMC4547841 (Bioorganic & medicinal chemistry letters, 2013).
